# Bioassay records: PubChem BioAssay, several laboratories
# AI-2 QS mod – modulators of Vibrio harveyi AI-2 quorum sensing system. Vibrio harveyi JMH597 AI-2 luminescence/OD600 ratio, 9 h; hits give low values; strain lacks LuxN and CqsS sensors; 0 = neutral-control median. activity change, % at 7.5 µM. actives 0.4% (n = 300,000); in the data active means activity change below about -75%, passing the limit was not always enough; inconclusive means no clear call, values can overlap the other calls;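 further: luminescence divided by OD600 gain over 9 h not by final OD600 alone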
# proKLK7 act – activates the human kallikrein-7 zymogen | activation, % at 7 µM | AID 652039 | actives 0.9% (n = 370,000) | purified proKLK7, EDANS-DABCYL substrate fluorescence; 100% is mature enzyme control, 0% vehicle;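 active means activation above the mean of all tested compounds plus 3 SD, computed per campaign excluding outliers beyond control limits, cut at about 13% in these data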
# Target sequence (P49862 whole entry, looked up): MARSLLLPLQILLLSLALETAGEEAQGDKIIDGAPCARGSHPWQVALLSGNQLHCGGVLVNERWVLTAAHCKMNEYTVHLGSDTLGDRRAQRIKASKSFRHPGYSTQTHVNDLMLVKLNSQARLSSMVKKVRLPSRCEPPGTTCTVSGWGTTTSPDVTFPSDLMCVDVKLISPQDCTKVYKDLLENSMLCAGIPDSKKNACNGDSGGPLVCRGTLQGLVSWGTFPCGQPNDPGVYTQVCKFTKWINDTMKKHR
# RanGTP-Imp inh – disruptors of Ran-importin-beta complex formation – biochemical, FRET, CFP-Ran, YFP-importin-beta, homogeneous, primary screen; inhibition, % (no concentration beside the values); actives 1.1% (n = 300,000); AID 2216; cell-free CFP-Ran/YFP-importin-beta FRET ratio;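 active means more than half of the replicate wells show a fall in the fluorescence ratio signal beyond about 16%, limit read from the data, passing the limit was not always enough; inconclusive means exactly half of the replicate wells pass the set limit; inactive means fewer than half of replicates pass the limit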;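 further: 0% = DMSO wells and 100% = Ran loaded with GDP instead of GTP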
# Wee1 degr inh – blocks degradation of human Wee1 kinase | actives 1.2% (n = 220,000) | HeLa Luc-Wee1K328M stability, luciferase luminescence; 100% = proteasome inhibitor MG132 effect | reporter increase, % at 5 µM | P30291 | AID 1321;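 active means activation above the mean of all tested compounds plus 3 SD, set per screening run, cut at about 8.8% in these data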;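 further: cells exposed to compound for 20 h before luminescence read; 0% = DMSO alone and 100% = MG132 at 30 µM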
# Runt-SMMHC FRET – Runt domain-CBFb-SMMHC interaction inhibition; Q01196+Q13951; Cerulean-Runt/Venus-CBFb-SMMHC FRET ratio 530/480, 1 h; inhibition, % at 20 µM; actives 0.74% (n = 220,000);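 active means mean inhibition across duplicate retests at 20 µM reaching about 50%, limit read from the data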;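 further: 0% = DMSO wells and 100% = wells with excess untagged CBFb-SMMHC; inhibitors lower the FRET ratio by blocking Runt binding to CBFb-SMMHC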
# Runt-CBFb FRET – inhibitors of human RUNX1 Runt domain binding to CBFb; Q01196+Q13951; Cerulean-Runt/Venus-CBFb FRET ratio 530/480, 1 h; inhibition, % at 20 µM; actives 0.46% (n = 220,000); AID 1496;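 active means inhibition over about 50% at 20 µM in the single-dose screen, limit read from the data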;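 further: 0% = DMSO wells and 100% = excess unlabeled CBFb competitor control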
#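 Assay system: Cerulean-tagged RUNX1 Runt domain (FRET donor) fusion protein / Amount: 100 nM each of Venus-CBFb and Cerulean-Runt domain / Medium: Tris buffer pH 7.5 with salts and BSA / Also added: Venus-CBFb 100 nM / Schedule: 1 h complex formation plus 1 h compound treatment, room temperature / Signal: FRET fluorescence / Read-out: loss of energy transfer signal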
# proKLK7 act conf – confirmation of human kallikrein-7 zymogen activators; activation, % at 7 µM; shares compounds with proKLK7 act; purified proKLK7, EDANS-DABCYL substrate fluorescence; scaled: vehicle 0, mature enzyme 100; AID 686949; actives 68% (n = 3,200);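 active means activation, as change over the incubation, above the mean of all tested compounds plus 3 SD, cut at about 13% in these data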
# EDANS-DABCYL int – counter-screen for kallikrein-7 activators: EDANS-DABCYL optical interference; shares compounds with proKLK7 act; EDANS-DABCYL substrate fluorescence interference, no enzyme, 4 h; solvent 0%, active enzyme control 100%; activation, % at 7 µM; actives 80% (n = 3,200); AID 686952;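 active means activation above the all-compound mean plus 3 SD, ignoring values outside control-based bounds, cut at about 4.8% in these data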;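 further: value is the 4 h activation minus the activation read at time zero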
# * marks the source's active call; other numbers are inactive results; ? = inconclusive; . = not tested or not shown. Rows were chosen to be rich in hits. Some 2.9% of all compounds tested hit in one or more screens of this group.
SMILES,AI-2 QS mod,proKLK7 act,RanGTP-Imp inh,Wee1 degr inh,Runt-SMMHC FRET,Runt-CBFb FRET,proKLK7 act conf,EDANS-DABCYL int
CC(C)COC(=O)c1ccccc1N1C(=O)C2C3CCC(C3)C2C1=O (configuration not stated),20.9,-0.5,3.2,-0.7,0.9,-2.3,.,.
Nc1ccc(-c2nc3c(Cl)c(N)ccc3[nH]2)cc1,12.6,70.4*,-1.2,-2.0,0.5,0.8,70.1*,76.8*
Oc1cccc(-c2nc3ccccc3s2)c1,21.9,-1.8,1.3,3.4,-0.5,-1.5,.,.
COCCN(CCOC)C(=O)c1cc2c(=O)n3ccccc3nc2s1,19.8,8.7,1.1,-0.6,22.2,6.9,.,.
Cc1cc(NCCCN(C)C)n2c(nc3ccccc32)c1C#N,6.6,71.6*,?,.,.,.,71.8*,68.9*
Cc1nc2ccc(-c3nc4ccc(N)cc4[nH]3)cc2[nH]1,7.0,37.0*,0.5,-1.6,1.8,1.1,68.8*,66.5*
CCCc1cc(=O)oc2c3c(cc(OCC(=O)N4CCC[C@H]4C(=O)O)c12)OC(C)(C)CC3,15.0,40.0*,2.4,.,.,.,47.7*,69.2*
CCCC1C2CN(C(C)C)CC=C2C(C#N)=C(N)C1(C#N)C#N (configuration not stated),22.2,23.5*,88.6*,-1.6,40.3,11.7,11.5,13.9*
Cc1nnc(NC(=O)CSc2nnnn2Cc2ccccc2)s1,12.4,0.0,0.2,-2.1,-1.2,-2.0,.,.
CCSc1nc2c(c(=O)[nH]1)C(c1ccc(C)cc1)C1=C(CCCC1=O)N2 (configuration not stated),4.0,17.2*,0.4,1.6,0.5,-2.6,-7.5,-7.1
Cc1ccn(CCC(=O)O)n1,23.8,-0.5,-1.0,-0.5,-1.8,2.5,.,.
CC1CCCN(C(=O)c2cc3c(=O)n4ccccc4nc3s2)C1 (configuration not stated),10.9,26.2*,-1.3,.,.,.,30.4*,33.6*
Cc1[nH]n(-c2cccc3ccccc23)c(=O)c1C=Nc1ccc2[nH]c(=O)[nH]c2c1,28.9,0.2,?,-0.5,0.9,1.4,.,.
Clc1ccc2nc(-c3ccc(Cl)nc3)[nH]c2c1,8.1,1.2,-3.0,.,.,.,.,.
CCOC(=O)C(C)Oc1cccc2c(=O)n(CC(=O)NCc3ccc(F)cc3)ccc12 (configuration not stated),6.2,-0.2,8.5,1.3,-91.4,-1.4,.,.
CC(C)(C)NC(=O)C(c1ccc(F)cc1)N(Cc1ccco1)C(=O)CCC(=O)Nc1ccccn1 (configuration not stated),11.9,0.0,-0.4,.,.,.,.,.
Cc1ccn2cc(CNS(=O)(=O)c3ccc(Cl)s3)nc2c1,-5.0,2.5,5.7,2.4,2.7,3.0,.,.
Cc1ccccc1N1C(=O)CC(N(O)c2ccccc2)C1=O (configuration not stated),-2.1,362.9*,-10.2,0.3,-2.2,-0.9,316.9*,330.3*
COC(=O)Cn1cccc1C(=O)c1ccccc1,18.5,-0.5,2.2,-1.6,0.3,-0.4,.,.
CCCc1cc(NCCCO)n2c(nc3ccccc32)c1C#N,-4.7,16.8*,30.3*,2.4,37.5,14.8,-11.1,-10.9
COc1ccc(-c2cc(C(=O)OCC(=O)c3ccc(C)c([N+](=O)[O-])c3)c3ccccc3n2)cc1,12.0,1.8,0.2,-3.7,3.5,4.9,.,.
O=C(O)CCCC(=O)N1CCN(c2nc(-c3ccccc3)c3ccccc3n2)CC1,18.6,16.0*,20.4*,-2.3,14.1,13.9,9.2,8.0*
COc1ccc(NC(=O)c2ccc3nc[nH]c3c2)c(OC)c1,13.2,0.7,0.0,-3.0,-0.4,-2.6,.,.
Cc1cc(=O)oc2c3c(cc(OCC(=O)NCCC(=O)O)c12)OC(C)(C)CC3,22.8,40.2*,-0.2,.,.,.,63.9*,64.2*
